Experimental data taken from ChEMBL document CHEMBL4513216, “Probing the Open Global Health Chemical Diversity Library for Multistage-Active Starting Points for Next-Generation Antimalarials” (ACS Infect Dis, 2020).

Assay: Toxicity liver stage against HepG2, at 10uM
Type: cell-based
Parameters: test concentration 10 uM, cell line HepG2-A16-CD81EGFP
Details: human, HepG2-A16-CD81EGFP cells; read-out: INHIBITION
In short: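 Uninfected HepG2-A16-CD81EGFP cells, 3 × 10^3 per well, 1536-well, plated on prespotted compound at 10 μM final, parasite-free screening media added to match infected plates; puromycin 10 μM positive, DMSO 0.5% negative; run in parallel with 48 h PbLuc assay at 37 °C, 5% CO2; viability by CellTiter-Glo luminescence, normalized to controls.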

| SMILES | cytotoxicity at 10 µM [%] |
| --- | --- |
| CCOC(=O)CNC(=O)NCc1cc(C)n(-c2ccc(OC)cc2)c1C | 8.27 |
| CC(=O)Nc1cccc2c1ccn2CC(=O)NC(C)C | -7.79 |
| CCC(=O)N1CCC2(COCc3c(C)nc(NCc4ccco4)nc32)C1 (stereo unspecified) | 1.75 |
| CC(C)NC(=O)N1CCC2(CCCO2)C1 (stereo unspecified) | 3.14 |
| Fc1cccc(CNCC2Cn3nncc3CO2)c1 (stereo unspecified) | 10.9 |
| CN(Cc1cccnc1)C1CC2(CCN(C(=O)c3cnccn3)CC2)C1 | -0.733 |
| CCN(c1ccc(C(=O)NCCCN2CCCCC2)cc1)S(=O)(=O)CC | 7.91 |
| O=C1CC(c2cccnc2)c2c(c(C(=O)O)cn2-c2ccccc2)N1 (stereo unspecified) | 9.92 |
| CCOC(=O)C1CCN(C(=O)Cn2ccc3cc(Br)ccc32)CC1 | -8.23 |
| COC(=O)CNC(=O)CSCc1nc(O)c2c(C)c(C)sc2n1 | 0.562 |
| CN(C)C(=O)CC1CC2(CCN(C(=O)N(C)C)CC2)Oc2ccccc21 (stereo unspecified) | -11.5 |
| Cc1nc(N2CCCC2)ncc1-c1cc(O)nc(N2CCOCC2)n1 | 10.4 |
| COc1ccc(C2=Nn3c(CCN)nnc3-c3ccccc3C2)cc1 | 4.92 |
| c1ccc2c(N3CCOCC3)cnnc2c1 | -6.06 |
| COc1ccccc1CNC(=O)C(C)n1cc2c(n1)c(C)nn2C (stereo unspecified) | 1.61 |
| Cc1ccccc1CNC(=O)Cn1ncc2c1c(C)nn2C | 9.71 |
| Cc1nn(C)c2cnn(Cc3ccc(C(=O)N4CCCCC4)o3)c12 | 11.3 |
| CCn1nc(C)c2ncnc(N(C)C)c21 | 3.18 |
| CCc1noc(C2CCCCN2C(=O)c2ccoc2C)n1 (stereo unspecified) | 12.5 |
| CO[C@H]1CN(C(=O)c2cccc(C)n2)CC[C@@]12CCCO2 | -6.6 |
| O=C(O)[C@H]1OCC(=O)N(Cc2cccc(Cl)c2)[C@@H]1c1ccccc1 | 7.35 |
| NC(=O)C1CN(C(=O)c2ccc(F)cc2)CCN1CCc1ccccc1 (stereo unspecified) | 2.77 |
| O=C(O)c1ccccc1-c1ccc(CN2CCOCC2)cn1 | -1.1 |

| SMILES | cytotoxicity at 10 µM [%] |
| --- | --- |
| O=C(O)c1ccccc1-c1cnc(Cn2c(=O)cc[nH]c2=O)s1 | 2.95 |
| CN(C)C(=O)CN1CCC2(CC1)C[C@@H](O)[C@H](c1ccccc1)NC2=O | -22.4 |
| Cc1cccc2nc(C(=O)N3CCCC[C@]4(C)NC(=O)CC[C@H]34)cn12 | -13.7 |
| CCc1nnc(Nc2cccc(C3CCN(C(=O)CN(C)C)CC3)n2)s1 | -39.1 |
| O=C(O)C1(Cc2cc(-c3ccccc3F)no2)CCOCC1 | -9.41 |
| COc1ccc(CN(Cc2cn(C)nc2C)CC2CCCO2)c(OC)c1 (stereo unspecified) | -7.3 |
| COc1ncc(C(=O)N2CCC(c3nc(C)n4ccsc34)CC2)cn1 | -17.4 |
| CNc1ccc(CC2CCCN(C(=O)c3c(C)noc3C)C2)nn1 (stereo unspecified) | -5 |
| Cn1cncc1CN1CC[C@](C)(O)[C@@H](Oc2cccc(F)c2)C1 | -8.49 |
| Cn1ccnc1CC1CCCN(C(=O)Cc2ccccc2)C1 (stereo unspecified) | -4.14 |
| COCCN1CCCC(c2nccnc2Nc2nc(C)cs2)C1 (stereo unspecified) | -7.16 |
| Cc1ccc(C(=O)N2CCCCC2CN(C)C)cc1 (stereo unspecified) | -9.98 |
| COCCn1c(C(=O)NCC(C)C(=O)O)cc2ccccc21 (stereo unspecified) | 2.64 |
| NC(=O)N1CCCC(C(=O)NCCOc2ccc3c(c2)OCO3)C1 (stereo unspecified) | -102 |
| Cc1cc(C(=O)Nc2ccc(-c3nnc(N(C)C)o3)cc2)oc1C | 0.11 |
| COC(=O)C1=NN2C(=NS(=O)(=O)c3ccccc32)N1 | -8.57 |
| CCc1nccn1C1CCCN(C(=O)c2ccc(C(N)=O)cn2)C1 (stereo unspecified) | 1.89 |
| CCOc1ccc(C(=O)N(C)Cc2nccn2CC(F)(F)F)cc1 | -0.296 |
| Cc1ccc(C(=O)N(C)Cc2csc(Br)c2)c(=O)[nH]1 | 15.3 |
| Cc1cc(N2CCC(N(C)C(=O)c3cccs3)CC2)nc(C)n1 | 6.74 |
| NC(=O)c1ccc(CN2CCCC(N3CCCCCC3)C2)cc1 (stereo unspecified) | -6.46 |
| N#Cc1cccnc1N1CCC(c2nc(C(F)(F)F)c[nH]2)CC1 | 2.74 |
| CN1CCN(S(C)(=O)=O)c2ccc(F)cc21 | -4.12 |

| SMILES | cytotoxicity at 10 µM [%] |
| --- | --- |
| O=C(C[S+]([O-])Cc1ccc(Cl)cc1Cl)N1CCc2sccc2C1 (stereo unspecified) | 2.13 |
| O=C(NCCC1CCN(CC(F)(F)F)CC1)C1COCCO1 (stereo unspecified) | 1.38 |
| O=C(C[S+]([O-])Cc1cccc(C(F)(F)F)c1)NC1CCCC1 (stereo unspecified) | 7.72 |
| CC(C)(O)CN1CCN(C(=O)COC2CCCCC2)CC1 | -2.77 |
| Cc1noc(CNC(=O)C(C)(C)NC(=O)OC(C)(C)C)n1 | 13.9 |
| Cc1cc(NCc2cccc(C#N)c2)ccc1C(=O)N(C)C | 7.06 |
| CS(=O)(=O)CCCN(CCCO)C1CCc2ccccc21 (stereo unspecified) | -10.4 |
| O=C(CN1CCCC(c2ccn[nH]2)C1)N1CCCc2ccccc21 (stereo unspecified) | -3.41 |
| Cc1cc(C(=O)Nc2ccc(N3CCCC3)cn2)ccc1-n1cncn1 | 19.8 |
| CC(C)(NS(C)(=O)=O)c1nc(-c2ccncc2)no1 | 12.9 |
| COc1ccc(CNCC2CC2)cc1F | -22 |
| CC(C)C(C(=O)N1CCN(c2ccncc2)CC1)n1cncn1 (stereo unspecified) | -9.35 |
| Cc1cc(C(=O)N2CCCC2c2nnc3n2CCCCC3)no1 (stereo unspecified) | -14 |
| CC(C)(C(=O)NCC(N)=O)c1ccccc1F | -5.33 |
| Cc1nsc(NC(=O)NC2(CN3CCCCC3)CCCCC2)n1 | 10.6 |
| CC[C@@]1(O)CCN(C(=O)CCNC(=O)c2ccc(F)cc2)C[C@H]1O | 0.0652 |
| CC(C)c1cc(NCC2(N3CCOCC3)CCCCC2)ncn1 | -12.8 |
| COCCc1noc(-c2cn(Cc3ccc(OC)cc3)nn2)n1 | 5.07 |
| CC(O)c1cn(CC2CCN(C(=O)CN3CCCC3=O)CC2)nn1 (stereo unspecified) | 2.31 |
| Cc1nonc1CN(C)Cc1c[nH]nc1-c1ccc(F)cc1F | 11.9 |
| CCc1ccc(CN2CCOC(Cc3cccc(F)c3)C2)nc1 (stereo unspecified) | -2.33 |
| CCn1c(C2CCCN(C(=O)c3ccc[nH]3)C2)nn(CCN(C)C)c1=O (stereo unspecified) | 2.67 |
| COc1cccc(C(=O)N2CCc3c(nc(N)[nH]c3=O)C2)c1C | 1.96 |

| SMILES | cytotoxicity at 10 µM [%] |
| --- | --- |
| O=C(c1c[nH]c(=O)[nH]c1=O)N1CCCC(c2nccn2CC2CCC2)C1 (stereo unspecified) | -3.67 |
| Cc1ccccc1C(C(=O)NCCn1cccc1)N(C)C (stereo unspecified) | 7.62 |
| CC(C)N1CCOC(CC(=O)N2CCCN(c3ccc(F)cc3)CC2)C1 (stereo unspecified) | -4.66 |
| CCn1ccnc1CN(C)Cc1nc(Cc2ccccc2F)no1 | 0.686 |
| CCc1ccc2nc(C)cc(C(=O)N[C@@H]3C[C@@H](CO)N(C)C3)c2c1 | 2.35 |
| Cc1nc(N2CCCC2)nc(N2CCC(O)(C(=O)O)CC2)c1C | -5.62 |
| Cc1cnc2c(C(=O)N(C)Cc3cc(C4CC4)[nH]n3)cnn2c1 | -5.71 |
| N#Cc1cccc(N2CCC(CO)(CCCc3ccccc3)CC2)n1 | -45.7 |
| CCn1c(C)nnc1SCCNc1cc(OC)ncn1 | 5.87 |
| CN(C)CCCC(=O)NC1CC(C)(C)Cc2nc(C(C)(C)C)ncc21 (stereo unspecified) | 15.2 |
| CC(C)N1CC(n2ccnc2-c2nccn2C)CC1=O (stereo unspecified) | -0.371 |
| CCC(NC1CCCC1)c1ccc(S(C)(=O)=O)cc1 (stereo unspecified) | -3.37 |
| O=C(O)[C@@H]1CN(Cc2ccc3nsnc3c2)C[C@H]1c1ccncc1 | 5.4 |
| O=C(CN1CCOC1=O)N(Cc1ccccc1)Cc1nccs1 | 0.84 |
| Cc1nc(CC(=O)N2CCC[C@H]2c2nc(C(C)C)no2)cs1 | -14.2 |
| Cc1occc1C(=O)N1CCC2(CCC(=O)N(CC(N)=O)C2)CC1 | -9.32 |
| Cc1nn(C)cc1-c1cc(C(F)F)n2nc(CCC(=O)O)nc2n1 | -5.44 |
| CCC(CC#N)n1ccc(C(F)(F)F)n1 (stereo unspecified) | -8.38 |
| CC(C)c1nccn1-c1cccc(C2CCCN2S(=O)(=O)N(C)C)n1 (stereo unspecified) | 4.26 |
| Cc1nc(C)n(C2CCCN(C(=O)c3ccc4[nH]nnc4c3)C2)n1 (stereo unspecified) | -13.9 |
| O=C(c1ccccc1N1CCOCC1)N1CCCC(n2ccnc2)C1 (stereo unspecified) | -10.7 |
| Cc1cc(NC(=O)NCC(O)c2ccc(F)c(F)c2)n(C)n1 (stereo unspecified) | -21.1 |
| COc1ccc(C)cc1CN(C)Cc1nc2c(cnn2C)c(=O)[nH]1 | -5.33 |

| SMILES | cytotoxicity at 10 µM [%] |
| --- | --- |
| O=C(CCc1cscn1)N1CCCC(n2ccnc2)C1 (stereo unspecified) | -3.03 |
| Cc1ccc(N2CCCC(NCC(=O)NCC3CC3)C2)nn1 (stereo unspecified) | -2.5 |
| COc1cccc(COCC(=O)N2CCCC(c3nncn3C)C2)c1 (stereo unspecified) | -6.36 |
| COc1ccccc1CC1CCCN(CC(N)=O)C1 (stereo unspecified) | 5.68 |
| CC(C(=O)NCc1ccc(-n2cncn2)nc1)n1ccnc1 (stereo unspecified) | 0.409 |
| CCc1nnsc1C(=O)N1CCCN(Cc2cnn(C)c2)CC1 | -2.26 |
| c1cnc2[nH]nc(C3CCN(Cc4ccsc4)CC3)c2c1 | -27.3 |
| CC(C)CN1CCCC2(CCN(c3ccccn3)C2)C1 (stereo unspecified) | -1.22 |
| CN1CC(=O)N(c2cnn(C)c2)CC12CCN(Cc1ccccc1)C2 (stereo unspecified) | -7.24 |
| Fc1ccc(CNCC2Cn3nncc3CO2)cc1 (stereo unspecified) | 7.31 |
| Cc1ccc(N2CCC3(CC2)CNC(=O)CO3)nn1 | 6.07 |
| CN(C)C(=O)CN1C(=O)CO[C@@H]2CN(c3ccccn3)C[C@H]21 | 12.3 |
| CN1CCNC(Cc2ccc(-c3ccncc3)cc2)C1=O (stereo unspecified) | -25.8 |
| COCCN1CCOCC12CCN(C(=O)c1ccoc1)CC2 | -84.6 |
| CN1CC(=O)N(c2cccc(F)c2)CC12CCN(CCO)C2 (stereo unspecified) | -82.1 |
| Cc1nnc(N2CC[C@H]3O[C@H](C(=O)NCc4ccccn4)CC[C@H]32)s1 | -66.4 |
| O=C(c1c[nH]cn1)N1CCC(F)(F)C2(CCN(c3cccc(F)c3)C2)C1 (stereo unspecified) | 9.58 |
| CN(C)S(=O)(=O)N1CC[C@]2(C[C@@H](Oc3cccnc3)CO2)C1 | -76.3 |
| COc1ccc(C2c3c(N)nc(SC)nc3N=C3CCCC(=O)C32)cc1 (stereo unspecified) | -18.7 |
